Here are results for 4 compounds from ChEMBL document CHEMBL4364271, “Unveiling the Importance of Amide Protons in CSP:ComD Interactions in Streptococcus pneumoniae” (ACS Med Chem Lett, 2019).

Molecules are shown by their SMILES. Active and inactive are the calls of the source. The calls are words filed in the database; no cut-off is given here. Non-standard residues stand in square brackets, D forms with d. Residues, ends and D or L forms follow the SMILES beside them. NMeE = CN[C@@H](CCC(=O)O)C(=O)O; NMeK = CN[C@@H](CCCCN)C(=O)O; NMeM = CN[C@@H](CCSC)C(=O)O

Data set [1] can be described thus: Solubility of the compound in ammonium carbonate solution at pH 8. The class given is physicochemical. Particulars: buffer.
For data set [2], the system named is Streptococcus pneumoniae TIGR4. Kind of data set: Antagonist activity at ComD2 receptor in Streptococcus pneumoniae TIGR4 harboring pcomX/lacZ reporter gene assessed as inhibition of CSP2-stimulated maximum signal at 10 uM preincubated for 30 mins followed by 250 nM CSP2 addition by ONPG based beta-galactosidase assay relative to native CSP2. The essentials:
(§1)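 Inhibition screen: peptides at 10 μM against CSP1 50 nM (D39, ComD1) or CSP2 250 nM (TIGR4, ComD2), in comX-lacZ reporter strains. β-gal Miller units normalized to CSP alone (100%) and DMSO (0%). Triplicates over three separate trials.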
A general note: A reporter such as luciferase makes a cellular process visible.

Data set [3] in a line: Antagonist activity at ComD2 receptor in Streptococcus pneumoniae TIGR4 harboring pcomX/lacZ reporter gene assessed as inhibition of CSP2-stimulated maximum signal preincubated for 30 mins followed by 250 nM native CSP2 addition by ONPG based beta-galactosidase assay. The essentials:
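Comx-lacZ β-gal reporter inhibition in D39 (ComD1, CSP1 50 nM) or TIGR4 (ComD2, CSP2 250 nM). Peptides tested over a range of concentrations against the stimulating CSP. Miller units normalized to CSP alone. IC50 given with 95% confidence interval.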

The subject of data set [4] is Streptococcus pneumoniae D39. Nature of the data set: Agonist activity at ComD1 receptor in Streptococcus pneumoniae D39 harboring pcomX/lacZ reporter gene at 10 uM incubated for 30 mins by ONPG based beta-galactosidase assay relative to native CSP1. The essentials:
(§2)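 Single-dose screen of synthetic peptide at 10 μM in wild-type reporter strains (D39 for ComD1, TIGR4 for ComD2) producing their own CSP and carrying lacZ under the comX promoter. β-gal activity in Miller units normalized to native CSP (CSP1 or CSP2, 100%); DMSO 0%. Triplicates over three separate trials.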

For data set [5], the system named is Streptococcus pneumoniae D39. Nature of the data set: Antagonist activity at ComD1 receptor in Streptococcus pneumoniae D39 harboring pcomX/lacZ reporter gene assessed as inhibiton of CSP1-stimulated maximum signal at 10 uM preincubated for 30 mins followed by 50 nM CSP1 addition by ONPG based beta-galactosidase assay relative to native CSP1. In outline:
as §1

The species entered for another data set is Homo sapiens. Kind of data set: Metabolic stability in aqueous ammonium carbonate solution assessed as trypsin/chymotrypsin (unknown origin)-mediated drug degradation by measuring half life at 0.05 ug/ml incubated in shaking conditions and measured for 24 hrs by RP-HPLC analysis.
Data set [6] in a line: Agonist activity at ComD1 receptor in Streptococcus pneumoniae D39 harboring pcomX/lacZ reporter gene incubated for 30 mins by ONPG based beta-galactosidase assay. The essentials:
(§3)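 Dose-response in wild-type lacZ reporter strains (comX promoter; D39 for ComD1, TIGR4 for ComD2) producing native CSP. Peptides tested over a range of concentrations. β-gal read-out (Miller units) normalized to native CSP. EC50 reported with 95% confidence interval.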

For data set [7], the system named is Streptococcus pneumoniae TIGR4. Kind of data set: Agonist activity at ComD2 receptor in Streptococcus pneumoniae TIGR4 harboring pcomX/lacZ reporter gene at 10 uM incubated for 30 mins by ONPG based beta-galactosidase assay relative to native CSP2. The essentials: as §2
Data set [8] in a line: Metabolic stability in human plasma assessed as half-life at 0.33 mM measured for 3 hrs by RP-HPLC analysis. The class given is ADME, cell-free.
Data set [9] in a line: Metabolic stability in aqueous ammonium carbonate solution assessed as trypsin/chymotrypsin (unknown origin)-mediated drug degradation by measuring half life at 0.05 ug/ml incubated in shaking conditions in presence of trypsin/chymotrpsin and measured for 48 hrs by RP-HPLC analysis. Format: ADME. Particulars: human.
A short description of data set [10]: Agonist activity at ComD2 receptor in Streptococcus pneumoniae TIGR4 harboring pcomX/lacZ reporter gene incubated for 30 mins by ONPG based beta-galactosidase assay. In outline: as §3

In general, inhibition refers to the change of the read-out against control, counted positive when it falls. The term IC50 denotes the midpoint of a concentration-inhibition curve. Consider `CC[C@H](C)[C@H](NC(=O)[C@H](CCCNC(=N)N)NC(=O)[C@H](CCSC)N(C)C(=O)[C@@H](N)CCC(=O)O)C(=O)N[C@@H](CO)C(=O)N[C@@H](CCCNC(=N)N)C(=O)N[C@H](C(=O)N[C@H](C(=O)N[C@@H](CC(C)C)C(=O)N[C@@H](CC(=O)O)C(=O)N[C@@H](Cc1ccccc1)C(=O)N[C@@H](CC(C)C)C(=O)N[C@@H](Cc1ccccc1)C(=O)O)[C@@H](C)CC)[C@@H](C)CC` (H-E[NMeM]RISRIILDFLF-OH), for which the solubility entry in [1] is on record as “Insoluble”. For the same compound, the inhibition in data set [2] was greater than 50%. Also, in [3], the concentration for half-maximal inhibition (IC50) is greater than 1000 nM. Further, the result in data set [4] was inactive. Besides, in data set [5], the inhibition entry was “inactive”.
Broadly, the EC50 is the midpoint of the concentration-response curve. A high value points to lower potency in that assay. Consider `CC[C@H](C)[C@H](NC(=O)[C@H](Cc1ccccc1)NC(=O)[C@H](CC(=O)O)NC(=O)[C@H](CCCNC(=N)N)NC(=O)[C@H](Cc1ccccc1)NC(=O)[C@H](Cc1ccccc1)NC(=O)[C@H](CCCCN)NC(=O)[C@H](CO)NC(=O)[C@H](CC(C)C)NC(=O)[C@H](CCCNC(=N)N)NC(=O)[C@H](CCSC)NC(=O)[C@@H](N)CCC(=O)O)C(=O)N[C@@H](CC(C)C)C(=O)N[C@@H](CCC(N)=O)C(=O)N[C@@H](CCCNC(=N)N)C(=O)N[C@@H](CCCCN)C(=O)N[C@@H](CCCCN)C(=O)O`, for which the T1/2 in the data set listed under Homo sapiens was found to be 1.5 h. The EC50 in data set [6] came to 10 nM.
For the compound `CC[C@H](C)[C@H](NC(=O)[C@H](CCCNC(=N)N)NC(=O)[C@H](CCSC)NC(=O)[C@H](CCC(=O)O)NC)C(=O)N[C@@H](CO)C(=O)N[C@@H](CCCNC(=N)N)C(=O)N[C@H](C(=O)N[C@H](C(=O)N[C@@H](CC(C)C)C(=O)N[C@@H](CC(=O)O)C(=O)N[C@@H](Cc1ccccc1)C(=O)N[C@@H](CC(C)C)C(=O)N[C@@H](Cc1ccccc1)C(=O)O)[C@@H](C)CC)[C@@H](C)CC` (H-[NMeE]MRISRIILDFLF-OH), in data set [1], the solubility result is listed as “Insoluble”. In addition, in [2], the inhibition was greater than 50%. For the same compound, in data set [3], the IC50 is greater than 1000 nM. The result in [4] was inactive. Further, the inhibition entry in data set [5] is “inactive”.
By half-life is commonly meant how long it takes for the measured level to halve. `CC[C@H](C)[C@H](NC(=O)[C@H](Cc1ccccc1)NC(=O)[C@H](CC(=O)O)NC(=O)[C@H](CCCNC(=N)N)NC(=O)[C@H](Cc1ccccc1)NC(=O)[C@H](Cc1ccccc1)NC(=O)[C@H](CCCCN)N(C)C(=O)[C@H](CO)NC(=O)[C@H](CC(C)C)NC(=O)[C@H](CCCNC(=N)N)NC(=O)[C@H](CCSC)NC(=O)[C@@H](N)CCC(=O)O)C(=O)N[C@@H](CC(C)C)C(=O)N[C@@H](CCC(N)=O)C(=O)N[C@@H](CCCNC(=N)N)C(=O)O` (H-EMRLS[NMeK]FFRDFILQR-OH): the outcome in data set [7] was inactive. In addition, the half-life at 330 µM in [8] was less than 0.5 h. This compound also came in with an Activity in data set [4] greater than 75%. Besides, the values for the EC50 in [6] and in data set [10] were 65 nM and greater than 1000 nM, respectively. Moreover, in data set [9], the half-life at 0.05 ug/ml was greater than 48 h.
